Compound activity: PubChem BioAssay, several laboratories
Compounds with a hit are over-represented: about 3% of the library has one in this group of screens.
HIF activator – HIF pathway transcriptional activation; U2OS HRE-luciferase reporter, luminescence; normalized: DMSO 0%, desferrioxamine 100%; activation, % at 7.5 µM (by protocol); hit rate 0.32% among 300,000;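 active means mean activation of at least 10% of the iron chelator positive control signal, with at least half of replicates also reaching 10%; inconclusive means mean and replicate majority disagree about reaching 10%; inactive means mean and most replicates under 10%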
T cruzi repl – blocks replication of Trypanosoma cruzi | AID 1885 | hit rate 1.4% among 300,000 | inhibition, % (no concentration beside the values) | T. cruzi beta-gal in NIH3T3, luminescence, 90 h;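 active means mean inhibition across valid replicates above about 55%, limit read from the data; inconclusive means mean below that limit but half or more replicates reach it; inactive means mean below it, under half of replicates reach it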;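 further: signal also drops with host cell toxicity which is not excluded here; higher percent means less beta-gal luminescence so fewer parasites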
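compound dosing = single 50 nL compound addition per well in DMSO | material = NIH/3T3 host cells with β-galactosidase reporter T. cruzi | input = 5,000 host fibroblasts per well | timing = ≥90 h infection period, 3 h prior cell attachment | read-out basis = percent inhibition of parasite-derived β-gal signal | detection = GalScreen β-gal luminescence, detergent lysis, 60 min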
AI-2 QS modul – modulates the Vibrio harveyi AI-2 quorum sensing system. Vibrio harveyi JMH597 AI-2 luminescence/OD600 ratio, 9 h; active compounds read low; strain lacks LuxN and CqsS sensors; 0 = neutral-control median. AID 2094. hit rate 0.4% among 300,000. activity change, % at 7.5 µM; in the data active means activity change below about -75%, passing the limit was not always enough; inconclusive means no clear call, values can overlap the other calls;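 further: luminescence divided by OD600 gain over 9 h not by final OD600 alone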
NRP1-CendR mod – modulators of CendR peptide binding to human neuropilin-1; O14786; FAM-RPARPAR peptide binding to NRP-1, fluorescence polarization; inhibition, % at 25 µM; hit rate 0.85% among 360,000; AID 602438;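 active means inhibition or corrected inhibition above about 18%, plus a signal ratio from 0.5 to 1.5, limit read from the data, passing the limit was not always enough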
Target sequence (O14786 whole entry, looked up): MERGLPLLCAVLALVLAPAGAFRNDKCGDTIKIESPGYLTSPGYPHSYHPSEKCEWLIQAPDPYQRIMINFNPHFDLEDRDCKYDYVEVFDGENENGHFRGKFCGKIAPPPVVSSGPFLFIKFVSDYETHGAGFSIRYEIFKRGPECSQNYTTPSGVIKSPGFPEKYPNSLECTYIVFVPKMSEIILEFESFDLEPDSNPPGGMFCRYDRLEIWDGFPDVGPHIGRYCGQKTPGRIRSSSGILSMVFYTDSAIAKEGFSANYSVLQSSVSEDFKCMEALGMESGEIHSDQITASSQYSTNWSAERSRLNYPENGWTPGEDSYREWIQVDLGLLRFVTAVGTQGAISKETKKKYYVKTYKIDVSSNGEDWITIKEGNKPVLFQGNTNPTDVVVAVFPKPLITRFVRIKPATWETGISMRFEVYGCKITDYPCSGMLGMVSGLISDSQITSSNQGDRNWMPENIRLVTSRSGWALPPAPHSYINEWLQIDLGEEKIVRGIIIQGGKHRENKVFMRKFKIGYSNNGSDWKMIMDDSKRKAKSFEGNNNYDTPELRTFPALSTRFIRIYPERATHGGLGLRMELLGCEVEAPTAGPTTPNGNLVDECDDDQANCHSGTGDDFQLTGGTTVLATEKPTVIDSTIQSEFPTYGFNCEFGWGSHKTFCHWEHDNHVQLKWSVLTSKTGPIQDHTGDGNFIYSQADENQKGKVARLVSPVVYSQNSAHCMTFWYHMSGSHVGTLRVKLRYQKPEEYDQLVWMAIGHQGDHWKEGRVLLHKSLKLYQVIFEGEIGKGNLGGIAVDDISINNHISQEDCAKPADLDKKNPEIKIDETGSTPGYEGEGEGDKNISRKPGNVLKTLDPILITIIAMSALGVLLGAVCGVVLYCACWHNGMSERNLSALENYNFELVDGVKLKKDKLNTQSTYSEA
CR mimetic SO – caloric restriction mimetics inhibiting age-related superoxide in yeast | superoxide response (% of plate mean), % at 10 µM | AID 2690 | hit rate 0.18% among 330,000 | S. cerevisiae aged cells, superoxide DHE fluorescence; active compounds read low;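 active means superoxide response under a set limit, about three screen SD below normal, cut at about 65% in these data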;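 further: yeast aged for seven days with compound at 30 °C before DHE staining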
V-ATPase pHluor – alters yeast V-ATPase proton transport; S. cerevisiae, pHLuorin cytosolic pH fluorescence; response, % at 10 µM; hit rate 0.37% among 350,000; AID 504577; in the data active means response mostly above about 7.3%, no sharp cut-off; inactive means mostly below about 5.4%; further: actives read high
JMH597 growth – retest: inhibitors of Vibrio harveyi JMH597 growth; shares compounds with AI-2 QS modul; hit rate 1% among 750; growth inhibition, % at 7.5 µM; OD600 absorbance, 9 h; lacks LuxN and CqsS sensors;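 active means every replicate shows growth inhibition above 50%; inconclusive means at least half, but not all, replicates pass that cutoff; inactive means fewer than half of replicates pass it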
BB721 lum counter – retest counter-screen: BB721 constitutive quorum sensing luminescence decrease. Vibrio harveyi BB721 luminescence, 9 h. hit rate 95% among 750. inhibition, % at 7.5 µM. shares compounds with AI-2 QS modul;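 active means inhibition above about 80% in every replicate, not just on average, limit read from the data; inconclusive means at least half of replicates past the limit, but not all; inactive means fewer than half of replicates past the limit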
BB721 growth rt – retest: inhibitors of Vibrio harveyi BB721 growth. shares compounds with AI-2 QS modul. OD600 absorbance, 9 h. growth inhibition, % at 7.5 µM. hit rate 3% among 750;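 active means every replicate shows growth inhibition above 50%; inconclusive means at least half but not all replicates above 50% inhibition; inactive means under half of replicates above 50% inhibition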
JMH597 AI-2 mod – Vibrio harveyi AI-2 signaling luminescence modulation – JMH597 strain, confirmation; shares compounds with AI-2 QS modul; Vibrio harveyi JMH597 AI-2 quorum sensing luminescence, 9 h; luxN and CqsS knockout, AI-2 only; inhibition, % at 7.5 µM; hit rate 97% among 750; AID 2736;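 active means every replicate shows more than 75% inhibition of signal versus neutral control wells; inconclusive means half to three quarters of replicates exceed 75% inhibition; inactive means fewer than half of replicates exceed 75% inhibition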
Of the large screens only hits and unclear results are named; the others gave an inactive call (follow-up assays come after a bar, where shown).

Cc1cccc(NS(=O)(=O)c2cccc3nonc23)c1	none
COc1cc(CNC(=O)c2ccc(Cn3nc(C)c(Cl)c3C)o2)cc(OC)c1	none
NS(=O)(=O)c1cccc(NC(=O)Cn2cnc3ccccc3c2=O)c1	AI-2 QS modul -85 | JMH597 growth inactive | BB721 lum counter 93 | BB721 growth rt inactive | JMH597 AI-2 mod 95
CCCc1nnc(NC(=O)Cn2cnc3ccccc3c2=O)s1	AI-2 QS modul -86 | JMH597 growth inactive | BB721 lum counter 96 | BB721 growth rt inactive | JMH597 AI-2 mod 96
O=C(Nc1ccc(Nc2ccccc2)cc1)c1ccccc1F	AI-2 QS modul -86 | JMH597 growth inactive | BB721 lum counter 94 | BB721 growth rt inactive | JMH597 AI-2 mod 94
O=C(NCc1cccnc1)c1ccc(N2CCOCC2)c([N+](=O)[O-])c1	none
O=C(Nc1ccc(Cl)cc1)Nn1cnc2ccccc2c1=O	AI-2 QS modul -98 | JMH597 growth inactive | BB721 lum counter 100 | BB721 growth rt inactive | JMH597 AI-2 mod 100
COC(=O)C(CC(C)C)NC(=O)C(N)Cc1ccccc1 (centres undefined)	none
COc1ccc(NC(=O)c2ccc3c(c2)OCO3)cc1S(=O)(=O)N1CCOCC1	none (no result: HIF activator, T cruzi repl, AI-2 QS modul)
Nc1nc(NCc2ccccc2)nc(-c2ccccc2)n1	AI-2 QS modul -81.8 | JMH597 growth inactive | BB721 lum counter 87.0 | BB721 growth rt inactive | JMH597 AI-2 mod 92.0
COC(=O)c1ccccc1NC(=O)CN1CCCCCC1	none
CN(C)S(=O)(=O)c1ccc(NC(=O)CN2C(=O)NC3(CCCC3)C2=O)cc1	AI-2 QS modul -79 | JMH597 growth inactive | BB721 lum counter inconclusive | BB721 growth rt inactive | JMH597 AI-2 mod 82
COc1ccc(/C=N/OCc2nc3c4c(ncn3n2)Oc2ccc3ccccc3c2C4c2ccccc2)cc1 (centres undefined)	none
COc1ccc(CN=Cc2c(O)[nH]c3ccccc23)cc1	AI-2 QS modul -90 | JMH597 growth inactive | BB721 lum counter 96 | BB721 growth rt inactive | JMH597 AI-2 mod 97
COc1ccc(CC(=O)Nc2ccc(S(=O)(=O)Nc3nccs3)cc2)cc1	AI-2 QS modul inconclusive | JMH597 growth inactive | BB721 lum counter 84 | BB721 growth rt inactive | JMH597 AI-2 mod 89
Cc1ccc(-c2nnc(Nc3ccc(CC(N)=O)cc3)c3ccccc23)cc1S(=O)(=O)NCC1CCCO1 (centres undefined)	none
COc1ccc(CC(=O)Nc2ccc(S(=O)(=O)NCC3CCCO3)cc2)cc1 (centres undefined)	AI-2 QS modul -93 | JMH597 growth inactive | BB721 lum counter 99 | BB721 growth rt inactive | JMH597 AI-2 mod 100
Cc1cccc(OCc2nnc(SCC(=O)N3CC(=O)Nc4ccccc43)o2)c1	AI-2 QS modul -93.3 | JMH597 growth inactive | BB721 lum counter 96.3 | BB721 growth rt inactive | JMH597 AI-2 mod 98.1
CC(C)Cc1nnc(NC(=O)c2cccc(S(=O)(=O)N3CCOCC3)c2)s1	none (no result: HIF activator, T cruzi repl, AI-2 QS modul)
CS(=O)(=O)c1ccccc1C(=O)N1CCN(S(=O)(=O)c2ccc(C3CCCCC3)cc2)CC1	none (no result: HIF activator, T cruzi repl, AI-2 QS modul, CR mimetic SO)
O=C(CCCn1nnc(-c2cccnc2)n1)c1ccc(F)cc1	AI-2 QS modul -80.2 (no result: HIF activator) | JMH597 growth inactive | BB721 lum counter 91.7 | BB721 growth rt inactive | JMH597 AI-2 mod 94.7
O=C(Cc1ccc(Cl)cc1)N/N=C/c1ccc(O)c(O)c1	none (no result: HIF activator, T cruzi repl, AI-2 QS modul, CR mimetic SO)
O=C(NCc1ccccc1)c1cc(-c2cccc(O)c2)on1	AI-2 QS modul -82.0 | JMH597 growth inactive | BB721 lum counter 88.1 | BB721 growth rt inactive | JMH597 AI-2 mod 91.9
N#C/C(=C/c1ccc(-c2ccc(S(N)(=O)=O)cc2)o1)C(=O)Nc1ccccc1	none
O=C(/C=C/c1ccccc1Cl)Nn1cnc2ccccc2c1=O	AI-2 QS modul -78 | JMH597 growth inactive | BB721 lum counter 96 | BB721 growth rt inactive | JMH597 AI-2 mod 98
O=c1c(C=Nc2ccc(Oc3ccccc3)cc2)c[nH]n1-c1cccc(Cl)n1	none
COc1ccccc1/C=N/NC(=O)c1cccc(OC(F)(F)C(F)F)c1	none (no result: HIF activator)
O=C(/C=C/c1cccs1)NCc1ccc2c(c1)OCO2	AI-2 QS modul -90.3 | JMH597 growth inactive | BB721 lum counter 94.7 | BB721 growth rt inactive | JMH597 AI-2 mod 95.1
CC(C)CC(NC(=O)C1CCC(C)CC1)C(=O)NCCN1CCOCC1 (centres undefined)	none
CC1CCCN(Cc2c(C(=O)N3CCc4ccccc4C3)nc3ccc(Cl)cn23)C1 (centres undefined)	none
Cc1ccc(NC(=O)c2sc3ncn(CC(=O)N4CCN(c5ccccn5)CC4)c(=O)c3c2C)cc1F	none
Cc1ccc(S(=O)(=O)Nc2ccc(Nc3ccccc3)cc2)cc1	AI-2 QS modul -97 | JMH597 growth inactive | BB721 lum counter 100 | BB721 growth rt inactive | JMH597 AI-2 mod 100
Cc1cccc(NC(=O)C2C3CCCCC32)c1 (centres undefined)	none
O=C(Cc1ccc(Br)cc1)Nc1cccc(Cl)c1	AI-2 QS modul -81.6 | JMH597 growth inactive | BB721 lum counter 87.6 | BB721 growth rt inactive | JMH597 AI-2 mod 87.8
CCOC(=O)N1CCN(C(=O)C[C@@H]2C[C@@]3(C(=O)OC)CCCCC=C3N(Cc3ccco3)C2=O)CC1	none (no result: HIF activator, T cruzi repl, AI-2 QS modul, CR mimetic SO, V-ATPase pHluor)
COc1cc(C(=O)Nc2cccnc2)cc(OC)c1OC	none
Cc1sc2nc(SCC(=O)N(CCO)CCO)nc(N)c2c1C	none
CCc1ccc(O)c(-c2cc(C(=O)Nc3cccnc3)[nH]n2)c1	AI-2 QS modul -94.0 | JMH597 growth inactive | BB721 lum counter 97.2 | BB721 growth rt inactive | JMH597 AI-2 mod 97.3
COc1ccc(C(=O)OC2C(OC)OCC(O)C2O)cc1 (centres undefined)	none (no result: HIF activator, T cruzi repl, AI-2 QS modul, CR mimetic SO)
CCOC(=O)N1CCC(NC(=O)C2CCCCN2S(=O)(=O)c2ccc(F)cc2)CC1 (centres undefined)	none
CC(C)Oc1ccc(NC(=O)C2CCCNC2=O)cc1 (centres undefined)	AI-2 QS modul inconclusive | JMH597 growth inactive | BB721 lum counter 88.6 | BB721 growth rt inactive | JMH597 AI-2 mod 92.7
O=C(NCC1CCCCC1)c1ccc(Br)o1	none
Nc1cc(Nc2ccc(Br)cc2)nc(N)n1	AI-2 QS modul -96 | JMH597 growth inactive | BB721 lum counter 99 | BB721 growth rt inactive | JMH597 AI-2 mod 99
